Shown are actives, neighbours in structure and some others; about 1.1% of the full set was active somewhere.
SR-BI DiI inh: inhibitors of SR-BI mediated HDL lipid uptake, primary screen, ldlA[mSR-BI] cells, fluorescence, single point | Scavenger receptor class B member 1 (Mus musculus), Q61009 | ldlA[mSR-BI] CHO cells, DiI-HDL uptake fluorescence, 3 h | inhibition, % at 12.5 µM | 320,000 tested, 0.96% active;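 active means mean replicate inhibition of at least 70% and a set share of replicates each scoring 70 or more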;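 further: 0% = median of neutral control wells and 100% = median of positive control wells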
Target sequence (Q61009 whole entry, looked up): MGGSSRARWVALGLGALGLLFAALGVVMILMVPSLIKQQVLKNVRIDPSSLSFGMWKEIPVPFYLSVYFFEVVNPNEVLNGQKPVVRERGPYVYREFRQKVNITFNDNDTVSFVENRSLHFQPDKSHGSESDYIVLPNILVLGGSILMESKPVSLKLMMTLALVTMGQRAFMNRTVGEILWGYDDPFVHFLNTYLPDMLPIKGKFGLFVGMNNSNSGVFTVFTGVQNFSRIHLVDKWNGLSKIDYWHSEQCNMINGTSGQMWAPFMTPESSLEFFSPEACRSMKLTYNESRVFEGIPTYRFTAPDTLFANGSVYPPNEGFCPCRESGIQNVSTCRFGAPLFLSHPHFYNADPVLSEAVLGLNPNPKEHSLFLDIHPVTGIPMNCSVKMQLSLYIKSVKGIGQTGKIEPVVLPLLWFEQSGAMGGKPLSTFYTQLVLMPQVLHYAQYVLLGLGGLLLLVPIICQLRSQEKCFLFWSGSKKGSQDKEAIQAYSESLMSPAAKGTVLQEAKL
GSK3A inh: blockers of GSK3A enzyme activity – biochemical, luminescence, cell-free homogeneous, HTS, primary screen; AID 2650, 2010; 320,000 tested, 0.1% active; GSK-3 alpha kinase, ADP-Glo luminescence, 60 min; inhibition, % at 10 µM; Glycogen synthase kinase-3 alpha (Homo sapiens), P49840;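 active means more than half of replicates show inhibition above 20%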;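 further: GST-tagged GSK-3 alpha with peptide substrate and 25 µM ATP; 0% = DMSO neutral wells and 100% = GW8510 positive control wells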
CDK5 p35 inh: inhibitors of human CDK5/p35 kinase, primary screen, biochemical, single concentration; Cyclin-dependent kinase 5 (Homo sapiens) + Cyclin-dependent kinase 5 activator 1 (Homo …; Recombinant CDK5/p35, ADP-Glo luminescence, 60 min; inhibition, % at 10 µM; 330,000 tested, 0.01% active; AID 488839, 2010;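 active means highest replicate inhibition of at least 50% and at least 75% of replicates reaching 50%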;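 further: plate controls were DMSO neutral control for no effect and GW8510 at 10 µM for full effect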
GSK3beta inhib: human GSK3beta kinase inhibitors, primary screen, biochemical, cell-free homogeneous, HTS; 300,000 tested, 0.038% active; Glycogen synthase kinase-3 beta (Homo sapiens), P49841; AID 2097, 2009; GST-GSK3beta kinase, ADP-Glo luminescence, 60 min; hits give low values; activity score (negative = inhibition), % at 10 µM;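 active means more than half of replicate wells score below -50%, meaning over 50% inhibition versus plate controls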;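 further: 0% = median DMSO wells and -100% = median GW8510 positive control wells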
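Test system: GST-tagged human GSK3beta kinase, cell-free; evaluation: activity score scaled between in-plate DMSO and GW8510 controls; measured by: ADP-Glo luminescence; incubation: 60 min reaction, RT; benchmarks: DMSO and 20 µM GW8510; reagent: peptide substrate plus 25 µM ATP (final); medium: Tris/MgCl2 kinase buffer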
SR-BI uptake up: activators of SR-BI mediated DiI-HDL uptake, primary screen, ldlA[mSR-BI] CHO cells, DiI fluorescence; 3 h; 100 = double the neutral-control signal; activation, % at 12.5 µM; 320,000 tested, 0.096% active; AID 504775, 2011;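 active means mean replicate activation of at least 60% and every replicate at or above 60%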;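 further: 0% = median plate neutral-control signal and 100% = twice that signal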
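Test system: SR-BI-overexpressing, LDLR-lacking CHO cells; Also added: labelled HDL, 10 µg/mL; Measured by: bottom-read cell fluorescence after medium removal, ex 550/em 595 nm; Timing: 3 h uptake period with compound, 37 °C; Buffer or medium: F12, 0.5% BSA, 25 mM HEPES; Doses: single compound concentration, delivered by pin transfer.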
The depositor's hits bear a star; . = no result shown.

SMILES	SR-BI DiI inh	GSK3A inh	CDK5 p35 inh	GSK3beta inhib	SR-BI uptake up
COc1cccc(OC)c1C(=O)NNC(=O)c1cccc(COc2ccc3c(c2)CCC3)c1	76*	-2	-3	-2	-76
CCN(CC)c1ccc(C(=C2C=CC(=[N+](CC)CC)C=C2)c2ccc(N(CC)CC)cc2)cc1	89*	.	37	.	-89
CCOC(=O)c1oc2ccccc2c1COC(=O)CNC(=O)c1cccc(C)c1	13	-1	0	1	.
COc1ccc(C(=O)NN)cc1COc1ccc(Br)cc1	97*	-3	-2	-2	-97
CN1CCN(Cc2cc(=O)oc3cc4c(cc23)CCC4)CC1	-9	-1	0	2	9
CCOc1cc(NC(=O)C2CC2)c(OCC)cc1NC(=O)c1ccccc1OCC	72*	-1	0	.	-72
COc1cccc(C(=O)N=c2sc3c(C)ccc(OC)c3n2C)c1	81*	-3	0	-3	-81
COC(=O)c1ccccc1C(=O)N1CCCC(CCC(=O)NCc2ccc(F)c(F)c2)C1 (configuration not stated)	15	-1	0	-2	-15
COc1ccc2ccccc2c1/C=N/NC(=O)c1nnn(-c2nonc2N)c1CN(C)C	33	9	1	-3	-33
CCOc1ccc(NC(=O)CS(=O)CC(=O)NC2CCCc3ccccc32)cc1 (configuration not stated)	74*	-1	0	-8	-74
CCCCCC(=O)Nc1nc(C)c(-c2csc(Nc3cc(OC)ccc3OC)n2)s1	99*	-2	1	-1	-99
Cc1ccc(CCNC(=O)C2CCN(S(=O)(=O)c3ccc4c(c3)NC(=O)CO4)CC2)cc1	11	-3	-2	-3	-11
CC1CN(C2CCN(S(=O)(=O)c3ccccc3)CC2)CC(C)O1 (configuration not stated)	-289	-1	-2	2	289*
COc1ccc(CCNC(=O)CCCCCN2C(=O)[C@@H]3Cc4ccccc4CN3C2=O)cc1OC	28	-2	0	1	-28
CC(C)Nc1nnc(SCC(=O)Nc2ccc3c(c2)C(=O)c2ccccc2C3=O)s1	27	-2	0	1	-27
COc1ccccc1C(=O)Nc1cccc(S(=O)(=O)N2CCCC2)c1	-19	-3	-1	1	19
OC1(C#Cc2c(-c3ccsc3)oc3ccc(N4CCOCC4)cc23)CCCCC1	30	-1	-2	4	-30
CCOC(=O)C1CCN(S(=O)(=O)c2ccc(CNC(=O)c3ccccc3)s2)CC1	-17	-1	1	1	17
COc1ccc(C(=O)Nc2ccccc2N2CCN(C(=O)c3ccccc3)CC2)cc1Br	86*	-6	0	-1	-86
Cn1cc(C(=O)c2ccc(Cl)cc2Cl)cc1C(=O)N/N=C(\N)COc1ccc(Cl)cc1Cl	83*	-1	2	-9	-83
CCn1c(C)nc2cc(C(=O)N/N=C(\C)c3ccc(OC)cc3O)ccc21	88*	.	-1	0	-88
O=C(Cc1ccc(Cl)cc1)N1CCc2ccccc2C1	-449	-2	0	3	449*
CSCC[C@H](NS(=O)(=O)c1ccc(C)cc1)C(=O)N1CCC(C(=O)N[C@H](C(=O)O)c2ccccc2)CC1	10	-4	0	1	-10
Oc1ccccc1-c1nc(/C=C/c2ccccc2)nn1-c1ccccc1	55	1	0	3	-55
Cc1cc(C(=O)COC(=O)c2ccc(O)cc2)c(C)n1CCc1ccc(F)cc1	74*	-2	-3	3	-74
CCOC(=O)c1sc2nc(C)cc(C)c2c1N	1	-1	8	-1	-1
Cc1cccc(C)c1NC(=O)CN1CCc2ccccc2C1	-1	0	3	4	1
CC1=C(C)/C(=N\OS(=O)(=O)c2ccccc2)C=CC1=O	87*	1	-1	2	-87
CC(C)c1nc2ccc(Br)cn2c1NC1CCCC1	9	0	-1	2	-9

Screening results from PubChem.
